The test system of series [1] is E. faecium strain Aus0085. The series is described as follows: Time-kill assay against E. faecium. Type of series: cell-based, Enterococcus faecium.
In series [2] the test system is VREfm. The series is described as follows: MIC by broth microdilution against E. faecium. In kind it is cell-based, Enterococcus faecium. Particulars: for fold loss in activity against E. faecium: compared with analogue 1. A general note: Dilution methods test growth across graded concentrations, often in twofold steps.
The test system of series [3] is human erythrocytes. Put plainly: Haemolysis assay. Type of series: cell-based. Particulars: 1 h, 37 °C. Summed up:
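Human whole blood collected in K2-EDTA and pelleted at 500 g for 5 min. RBCs washed twice in saline and once in PBS, then diluted 1:50 in PBS. Test compound made at 20× in DMSO and added 1:20 (final 0.125−128 mg/L). Incubated 1 h at 37 °C. Controls were DMSO vehicle and 1% (v/v) Triton X-100. After centrifugation at 500g, supernatant A450 was read. Three biological replicates.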

For series [4], the system named is C. difficile strain EDN0008. Put plainly: Time-kill assay against C. difficile. Type of series: cell-based, Clostridioides difficile.
A short description of series [5]: Pharmacokinetics and urinary/faecal recovery after oral administration in rats. Type of series: in vivo, Sprague Dawley rats. Particulars: 30 mg/kg; for AUC(0-inf) / Cmax / Tmax / half-life: male, Sprague Dawley, rat, plasma, po; for % dose in urine (0–48 h): unchanged compound, male Sprague Dawley rats, oral, mean ± SD n = 3.
For series [6], the system named is human erythrocytes. Particulars: cited from earlier work.
Series [7] concerns VREfm. Particulars: range of clinically relevant E. faecium strains; cited from earlier work.
A further series has as its system HepG2. Particulars: cited from earlier work.
Another series concerns C. difficile. The series is described as follows: MIC by broth microdilution against C. difficile. In kind it is cell-based, Clostridioides difficile.
Another series can be described thus: Caco-2 cell permeability. In kind it is in vitro ADME. As to conditions: human, Caco-2, pH 7.4. In general terms: Passage across Caco-2 layers is used to estimate intestinal permeability.
Another series has as its system Caco-2 cell monolayers. Put plainly: Caco-2 cell permeability. In kind it is in vitro ADME.
[8] abbreviates: exposure to 4 μg/mL, up to 48 h.

These results are taken from PMC8892681 (ACS Omega, 2022).

Entries after “also recorded” stand apart in the source; their conditions may differ. Like-named read-outs stand apart in the source and are kept apart here. Where only a bound is given, the exact number is not on record here.

In the case of `Cl.NCCc1ccc(Oc2ccc(-c3noc(-c4ccc(O)cc4)n3)cc2)cc1` [15e, 4-(3-(4-(4-(2-Aminoethyl)phenoxy)phenyl)-1,2,4-oxadiazol-5-yl)phenol Hydrochloride], in series [1] (4 μg/mL), the “time to 100% kill of VREfm” value was at most 24 h. In addition, the “time to 100% kill of VREfm” value in series [1] (8 μg/mL (2× MIC of 15e)) is at most 1 h. In series [1] (setting [8]), the “regrowth of VREfm in time-kill assay” value is “remained undetectable”. In addition, in [1] (exposure to 8 μg/mL), the “regrowth of VREfm in time-kill assay” value was “no rebounding growth observed”. Further, the “fold loss in activity against E. faecium” value in the series on VREfm [2] is on record as 2 fold. The “concentration leading to substantial levels of haemolysis” value with human erythrocytes [3] is at least 64 µg/mL. Moreover, the “time to 100% kill of C. difficile” value in series [4] was at most 3 h. Besides, in series [5], the AUC(0-inf) came to 0.9 ± 0.22 µM·h, the Cmax was determined as 160 ± 38 nM, the Tmax turned out to be 2.5 h and the half-life was 120 ± 18 min. In addition, the “% dose in urine (0–48 h)” value in series [5] is on record as 0.08 ± 0.03%.

Turning to `Oc1ccc(-c2nc(-c3ccc(Oc4ccccc4)cc3)no2)cc1` [compound 1, 4-(3-(4-Phenoxyphenyl)-1,2,4-oxadiazol-5-yl)phenol], the “concentration leading to haemolysis in human erythrocytes” value in the series with human erythrocytes [6] is over 64 µg/mL. The “time to 100% kill of VREfm” value is given as at most 24 h in series [1] (4 μg/mL) and at most 1 h in series [1] (8 μg/mL (2× MIC of 15e)). In addition, the “regrowth of VREfm in time-kill assay” value in [1] (setting [8]) is listed as “rebounding growth of VREfm was observed after 48 h”; in series [1] (exposure to 8 μg/mL), “no rebounding growth observed”. Moreover, the “killing activity in time-kill assay” value in series [4] is recorded as “rapid bactericidal activity”. The “E. faecium MIC90” value in the series on VREfm [7] was 2 µg/mL. In addition, the HepG2 viability entry in the series with HepG2 (at concentrations higher than 2 μg/mL) was “reduced viability”. In addition, the “toxicity against HepG2” value in the series with HepG2 (at the E. faecium MIC90 (2 μg/mL)) is recorded as “not toxic”.

In the case of `Cl.NCCc1ccccc1Oc1ccc(-c2noc(-c3ccc(O)cc3)n2)cc1` [15b, 4-(3-(4-(2-(2-Aminoethyl)phenoxy)phenyl)-1,2,4-oxadiazol-5-yl)phenol Hydrochloride], the “fold loss in activity against E. faecium” value in the series on VREfm [2] is listed as 4 fold.

With `CN[C@H](CC(C)C)C(=O)N[C@H]1C(=O)N[C@@H](CC(N)=O)C(=O)N[C@H]2C(=O)N[C@H]3C(=O)N[C@H](C(=O)N[C@H](C(=O)O)c4cc(O)cc(O)c4-c4cc3ccc4O)[C@H](O)c3ccc(c(Cl)c3)Oc3cc2cc(c3O[C@@H]2O[C@H](CO)[C@@H](O)[C@H](O)[C@H]2O[C@H]2C[C@](C)(N)[C@H](O)[C@H](C)O2)Oc2ccc(cc2Cl)[C@H]1O` [Vancomycin, vancomycin, reference compound], in [4] (C. difficile EDN0008, 1 at ≥2 × MIC (12–48 μg/mL), vancomycin 8 μg/mL), the “killing activity in time-kill assay” value was “bacteriostatic activity”. Besides, the “C. difficile MIC” value in the series with C. difficile (broth microdilution, 48 h anaerobic, biological triplicate) is 2 µg/mL.

`CC(C)NCC(O)COc1cccc2ccccc12` (centres unmarked) [propranolol] registered a Papp A→B at 120 min in the series “Caco-2 cell permeability” of 42 ± 2.5 ×10⁻⁶ cm/s.

On to lucifer yellow, for which the Papp with Caco-2 cell monolayers (low permeability marker, acceptor solution) was < 1 10^–6 cm/s.

As to `C[N+](C)(C)CCc1ccc(Oc2ccc(-c3noc(-c4ccc(O)cc4)n3)cc2)cc1.[I-]` [26a, 2-(4-(4-(5-(4-Hydroxyphenyl)-1,2,4-oxadiazol-3-yl)phenoxy)phenyl)-N,N,N-trimethylethan-1-aminium Iodide], the “permeability across Caco-2 cell monolayer (in words)” value with Caco-2 cell monolayers (not detected in acceptor chamber, fully recovered in donor chamber) is on record as “complete impermeability; also recorded: no detectable permeability”. In the series on VREfm [2] (compared with the primary amine 15e), the “fold decrease in activity against E. faecium” value amounted to 2 fold. Besides, in [5], the AUC(0-inf) was determined as 0.28 ± 0.27 µM·h, the Cmax was determined as 39 ± 46 nM, the Tmax was determined as 2.8 ± 2 h and the half-life was 318 ± 126 min. The “% dose in urine (0–48 h)” value in series [5] is on record as 0.06 ± 0.03%.

With `Cl.NCc1ccccc1Oc1ccc(-c2noc(-c3ccc(O)cc3)n2)cc1` [15a, 4-(3-(4-(2-(Aminomethyl)phenoxy)phenyl)-1,2,4-oxadiazol-5-yl)phenol Hydrochloride], in the series on VREfm [2], the “fold loss in activity against E. faecium” value came out at 4 fold.

As for `Cl.NCc1ccc(Oc2ccc(-c3noc(-c4ccc(O)cc4)n3)cc2)cc1` [15d, 4-(3-(4-(4-(Aminomethyl)phenoxy)phenyl)-1,2,4-oxadiazol-5-yl)phenol Hydrochloride], the “fold loss in activity against E. faecium” value with VREfm [2] is 2 fold.

In the case of `O=C(O)CCc1ccc(Oc2ccc(-c3noc(-c4ccc(O)cc4)n3)cc2)cc1` [9g, 3-(4-(4-(5-(4-Hydroxyphenyl)-1,2,4-oxadiazol-3-yl)phenoxy)phenyl)propanoic Acid], the “fold loss in potency against C. difficile” value with C. difficile (4 position versus same substituent at 2 and 3 positions / analogue 1) was 4 fold.

Consider `COC(=O)c1ccccc1-c1c2ccc(=N)cc-2oc2cc(N)ccc12` [rhodamine 123], for which, in the series “Caco-2 cell permeability”, the Papp A→B at 120 min stood at 1.6 ± 0.13 ×10⁻⁶ cm/s, the Papp B→A at 120 min turned out to be 12 ± 2.7 ×10⁻⁶ cm/s and the efflux ratio at 120 min was determined as 7.3.

On to `CC(CN)c1ccc(Oc2ccc(-c3noc(-c4ccc(O)cc4)n3)cc2)cc1.Cl` (racemic) [15f, (RS)-4-(3-(4-(4-(1-Aminopropan-2-yl)phenoxy)phenyl)-1,2,4-oxadiazol-5-yl)phenol Hydrochloride], for which the “fold loss in potency against C. difficile” value in the series on C. difficile (compared with the ethyl linker 15e) turned out to be 5 fold.

Turning to `Cl.NCCCc1ccc(Oc2ccc(-c3noc(-c4ccc(O)cc4)n3)cc2)cc1` [15h, 4-(3-(4-(4-(3-Aminopropyl)phenoxy)phenyl)-1,2,4-oxadiazol-5-yl)phenol Hydrochloride], the “fold increase in activity against E. faecium” value in the series on VREfm [2] (propylamine versus ethylamine linker (15e)) was found to be 2 fold.

Broadly, the AUC(0-inf) is the area under the concentration-time curve extrapolated to infinity. Lower therefore signals low exposure. Usually Cmax stands for the maximum level reached in the sampled fluid or tissue. As a reminder, the Tmax is the time at which the peak concentration occurs. What is called Papp A→B is how fast a substance crosses the layer from the apical side. High values mean ready permeation, low ones poor permeation. Usually Papp B→A stands for the apparent permeability from the basolateral to the apical side of a cell layer. The term efflux ratio denotes a quotient of directional permeabilities that is used to spot active efflux.
